TAAR1 ag = human TAAR1 agonism; CHO RD-HGA16 TAAR1, Fluo-8 calcium fluorescence; vehicle wells 0%, saturating PEA agonist 100%; activation, % at 3 µM; 360,000 tested, 0.99% active; AID 624467;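 active = activation above the mean activation of all test compounds in the run plus 3 SD, cut at about 38% in these data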
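test system = CHO RD-HGA16 cells carrying human TAAR1 plus Gα16 | schedule = 17-24 h seeding, 75 min 37 °C dye, 30 min RT | compound dosing = 3 µM single concentration | control set = DMSO and PEA EC100 | replicates = n 1 | signal = Fluo-8 fluorescence, 5 s baseline then 140 s kinetic read | measure = percent activation vs PEA EC100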
CRFR2-BP ag = agonists of human CRF-binding protein/CRF-R2 receptor complex; HEK293 CRF-R2/CRF-BP, calcium dye fluorescence (FLIPR); percent of saturating CRF peptide response; activation, % at 13.2 µM; 350,000 tested, 0.46% active;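 active = activation of at least 50%, plus an integration ratio under a set limit after plate pattern correction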;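 also: plate controls were neutral control wells without compound for no effect and CRF at EC100 for full effect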
ANO1 activ = activates or potentiates the mouse TMEM16A chloride channel. Q8BHY3. HEK293 TMEM16A/YFP-H148Q/I152L, iodide quench fluorescence; active compounds read low. B-score at 10 µM. 340,000 tested, 0.3% active. AID 623877;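 active = fluorescence-ratio B-score plate-corrected deviation score at least 3 library SD below zero, with starting fluorescence score within 5 deviations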;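 also: channel opened by trigger with iodide after compound preincubation; score built on the fluorescence ratio of max minus min over baseline; more negative score means more quench and so TMEM16A activation or potentiation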
Target sequence (Q8BHY3 whole entry, looked up): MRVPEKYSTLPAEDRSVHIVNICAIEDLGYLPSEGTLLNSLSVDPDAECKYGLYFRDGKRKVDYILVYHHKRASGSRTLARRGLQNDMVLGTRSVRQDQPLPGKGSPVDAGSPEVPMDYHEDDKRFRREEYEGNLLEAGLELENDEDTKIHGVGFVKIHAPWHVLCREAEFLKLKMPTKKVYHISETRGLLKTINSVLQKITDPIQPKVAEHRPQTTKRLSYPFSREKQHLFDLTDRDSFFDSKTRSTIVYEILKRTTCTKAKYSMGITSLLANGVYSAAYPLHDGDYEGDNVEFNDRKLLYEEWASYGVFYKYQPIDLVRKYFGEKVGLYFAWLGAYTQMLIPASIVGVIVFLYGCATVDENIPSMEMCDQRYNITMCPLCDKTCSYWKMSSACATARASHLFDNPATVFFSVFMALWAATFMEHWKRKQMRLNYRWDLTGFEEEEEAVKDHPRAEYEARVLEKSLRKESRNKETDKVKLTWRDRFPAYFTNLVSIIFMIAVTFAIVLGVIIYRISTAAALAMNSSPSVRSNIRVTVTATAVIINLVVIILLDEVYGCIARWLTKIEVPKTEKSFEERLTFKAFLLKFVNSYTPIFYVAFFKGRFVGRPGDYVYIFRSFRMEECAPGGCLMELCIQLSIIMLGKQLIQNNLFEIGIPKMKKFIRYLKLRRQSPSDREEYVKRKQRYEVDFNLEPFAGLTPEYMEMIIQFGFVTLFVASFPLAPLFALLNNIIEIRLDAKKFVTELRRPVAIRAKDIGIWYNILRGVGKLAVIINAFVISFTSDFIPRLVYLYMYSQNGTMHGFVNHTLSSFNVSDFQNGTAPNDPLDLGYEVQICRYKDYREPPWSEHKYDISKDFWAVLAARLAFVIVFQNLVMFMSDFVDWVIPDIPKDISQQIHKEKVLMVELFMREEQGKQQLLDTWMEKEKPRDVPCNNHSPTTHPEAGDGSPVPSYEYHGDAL
CRFBP-R2 block = antagonists of CRF-binding protein/CRF-R2 receptor complex | 350,000 tested, 0.59% active | inhibition, % at 11.8 µM | HEK293 CRF-R2/CRF-BP, CRF-induced calcium fluorescence;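 active = inhibition of the ligand-induced calcium signal above about 50% at the single tested concentration, limit read from the data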
TAAR1 antag = antagonists of human TAAR1 | CHO RD-HGA16 TAAR1, Fluo-8 calcium fluorescence, antagonist | 360,000 tested, 1.5% active | AID 624466 | inhibition, % at 3 µM;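 active = inhibition above a per-plate cutoff, the mean inhibition of test compounds on that plate plus 3 SD, cut at about 49% in these data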;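 also: 0% = DMSO plus EC80 beta-PEA response and 100% = DMSO alone without agonist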
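Test system: CHO RD-HGA16 cells bearing hTAAR1 | Reagent: β-PEA, EC80 | Compound dosing: 3 µM, single point | Schedule: Dye loading 75 min at 37 °C, then 30 min room temperature | Signal: Calcium fluorescence with Fluo-8 | Evaluation: Percent inhibition of PEA-evoked calcium signal, max/basal emission ratio | Control set: DMSO-only wells and EC80 β-PEA-stimulated wells | Repeats: Singlicate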
TMEM16A inh = blocks the mouse calcium-activated chloride channel TMEM16A; 310,000 tested, 1.2% active; normalized B-score (activity score, 25-100; higher = stronger inhibition) at 10 µM; Q8BHY3; HEK293 TMEM16A/YFP iodide influx fluorescence, ionomycin;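 active = ratio plate-corrected score three or more library SD toward inhibition, starting fluorescence score within five deviations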;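 also: score derived from kinetic fluorescence span divided by baseline fluorescence per well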
TAAR1 nonsel count = nonselective antagonist in TAAR1 antagonist counter-screen; counterscreen cell line, calcium fluorescence, antagonist mode; AID 651780; inhibition, % at 3 µM; 2,400 tested, 77% active; shares compounds with TAAR1 antag; in the data active = inhibition above about 22%;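 also: CHO-Ga16 host cells stimulated with ATP at an EC80 level; 0% = agonist EC80 plus vehicle and 100% = vehicle without agonist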
TAAR1 ant conf = human TAAR1 antagonism, confirmed; TAAR1-expressing cells, fluorescence antagonist read-out; AID 651785; 2,400 tested, 40% active; shares compounds with TAAR1 antag; inhibition, % at 3 µM; in the data active = inhibition above about 49%;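 also: CHO-Ga16 host cells challenged with agonist PEA near its EC80; 0% = agonist at EC80 plus vehicle and 100% = vehicle with no agonist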
Ga16 nonsel ag = nonselective Ga16 agonist in TAAR1 antagonist counter-screen; shares compounds with TAAR1 antag; Ga16-expressing cells, calcium fluorescence, agonist counterscreen; activation, % at 3 µM; 2,400 tested, 18% active; in the data active = activation above about 12%;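 also: 0% = vehicle wells and 100% = saturating stimulus response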
TAAR1 ag counter = counter-screen for human TAAR1 antagonists: TAAR1 agonists. shares compounds with TAAR1 antag. hTAAR1 cell line, fluorescence activation, agonist mode. activation, % at 3 µM. 2,400 tested, 2% active. AID 651955; in the data active = activation above about 37%;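 also: CHO cells stably expressing TAAR1 with calcium dye readout; 0% = DMSO vehicle and 100% = full agonist response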
An asterisk follows results filed as active; i = inactive; . = not tested or not shown. In the library only some 3.9% were active in any assay of this set; here they are far more common.

SMILES	TAAR1 ag	CRFR2-BP ag	ANO1 activ	CRFBP-R2 block	TAAR1 antag	TMEM16A inh	TAAR1 nonsel count	TAAR1 ant conf	Ga16 nonsel ag	TAAR1 ag counter
COc1cccc(OC)c1C(=O)NC(=S)N1CCN(c2ccc(C(F)(F)F)cc2[N+](=O)[O-])CC1	15	-1	i	-12	81*	i	31*	51*	7	5
N#CC1=C(N)NC(SCC(=O)Nc2ccccc2)=C(C#N)C12CCCC2	25	0	i	-10	47	i	.	.	.	.
COc1ccc(N2C(=O)C3CC(C)=C(C)CC3C2=O)c(OC)c1 (stereo unspecified)	17	0	i	10	-15	i	.	.	.	.
CCOCCCNC(=O)C(c1ccc(Cl)cc1)N(Cc1cccs1)C(=O)c1ccccn1 (stereo unspecified)	18	-1	i	7	71*	i	21	38	9	10
COc1cc(-c2cc(NC=O)c3ncc(-c4ccc(C(C)=O)cc4)n3c2)cc(OC)c1OC	7	.	.	.	53*	.	23*	37	10	11
Cc1ccc(OCC(=O)Nc2cccc(-c3nnc(-c4ccccc4)o3)c2)c(C)c1	15	5	i	-38	66*	i	41*	64*	7	5
COc1ccc2cc(C3=CC(=O)CC(C)(C)C3=O)ccc2c1	7	2	.	-4	61*	.	26*	43	6	6
Cc1ccc2cc(C#N)c(N3CCCN(C(=O)C4CCCO4)CC3)nc2c1 (stereo unspecified)	4	0	i	7	-8	i	.	.	.	.
Cc1onc(-c2c(Cl)cccc2Cl)c1C(=O)c1c[nH]c(C(=O)NCC2CCCO2)c1 (stereo unspecified)	26	-2	i	6	62*	i	32*	45	11	13
CCC(=O)N1CCN(c2ccc(NC(=O)c3cc4ccccc4o3)cc2Cl)CC1	25	0	i	6	73*	100*	49*	66*	13*	12
COc1nc(N)c(C#N)c(-c2ccc(N(C)CCC#N)cc2)c1C#N	26	16	i	-10	81*	i	29*	52*	17*	22
CCOc1ccc(C(C(=O)NC2CCCC2)N(C(=O)c2snc(C(N)=O)c2N)c2cccc(O)c2)cc1 (stereo unspecified)	17	4	i	2	99*	i	37*	81*	8	8
CC1c2cccn2CCN1S(=O)(=O)c1ccccc1 (stereo unspecified)	-1	1	i	-3	2	.	.	.	.	.
CCOc1ccc(S(=O)(=O)Nc2ccc(C(=O)NCC3CCCO3)cc2)cc1 (stereo unspecified)	6	-1	i	0	0	i	.	.	.	.
COc1ccc(-c2cc(C(=O)N/N=C/c3cc(OC)c(OC)cc3OC)c3ccccc3n2)cc1	9	0	i	16	68*	i	28*	36	6	3
COc1ccc(Br)cc1[C@H]1[C@H]2C=CC[C@@H](C)[C@@H]2C(=O)N1Cc1ccccc1	16	0	i	1	-6	.	.	.	.	.
CCOC(=O)C1=C(C)NC(C)=C(C(=O)OCC)C1C(=O)OCC(=O)NC1CCCCC1	18	-1	i	-3	61*	.	27*	52*	10	16
COc1ccc(C2CC(c3ccccc3)=NN2C(=O)COC(=O)CNC(=O)c2ccccc2)cc1 (stereo unspecified)	32	11	i	-30	67*	i	43*	54*	22*	37
